PostGolgi ctrl: yeast control strain growth, post-Golgi counter-screen | efflux-deficient yeast background strain, growth absorbance A615, 16 h | inhibition, % at 10 µM | actives 5% (n = 98,000) | AID 738
EphB4 ephrin blk: EphB4-ephrin-B2 interaction antagonism | P54760 | EphB4 LBD / TNYL-RAW-Alexa532 peptide, fluorescence polarization | inhibition, % at 7 µM | actives 0.15% (n = 97,000) | AID 720;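 active = inhibition above the screen-wide mean inhibition plus 3 SD, cut at about 15% in these data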
Target sequence (P54760 whole entry, looked up, the tested form may be a part): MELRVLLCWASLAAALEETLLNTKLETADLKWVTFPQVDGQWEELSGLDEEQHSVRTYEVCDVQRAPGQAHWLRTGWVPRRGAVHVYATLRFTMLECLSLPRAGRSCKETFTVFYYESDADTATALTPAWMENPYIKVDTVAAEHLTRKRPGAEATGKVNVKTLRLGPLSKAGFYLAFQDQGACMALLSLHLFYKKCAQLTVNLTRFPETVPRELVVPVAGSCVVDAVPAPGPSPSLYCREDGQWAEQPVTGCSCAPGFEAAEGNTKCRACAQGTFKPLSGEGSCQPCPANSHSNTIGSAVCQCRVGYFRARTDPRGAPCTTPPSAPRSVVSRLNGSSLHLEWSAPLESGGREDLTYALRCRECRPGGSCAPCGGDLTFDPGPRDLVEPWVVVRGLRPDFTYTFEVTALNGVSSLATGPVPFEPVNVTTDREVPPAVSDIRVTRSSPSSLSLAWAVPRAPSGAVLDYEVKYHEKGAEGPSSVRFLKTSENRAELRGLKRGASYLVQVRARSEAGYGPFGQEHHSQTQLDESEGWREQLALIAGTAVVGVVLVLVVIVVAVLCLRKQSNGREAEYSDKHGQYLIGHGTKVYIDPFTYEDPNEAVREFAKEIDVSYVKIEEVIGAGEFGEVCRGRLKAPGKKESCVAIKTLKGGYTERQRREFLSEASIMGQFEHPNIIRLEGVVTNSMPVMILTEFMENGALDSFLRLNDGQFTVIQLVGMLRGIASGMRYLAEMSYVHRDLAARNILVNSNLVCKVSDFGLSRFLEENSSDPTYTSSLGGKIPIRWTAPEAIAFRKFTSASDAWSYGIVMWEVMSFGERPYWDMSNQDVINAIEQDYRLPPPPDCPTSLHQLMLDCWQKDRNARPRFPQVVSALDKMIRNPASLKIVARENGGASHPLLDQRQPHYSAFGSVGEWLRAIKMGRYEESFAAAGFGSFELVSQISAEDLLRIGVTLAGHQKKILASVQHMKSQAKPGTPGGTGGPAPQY
Ecoli tolC: E. coli tolC mutant growth inhibition. E. coli BW25113 tolC mutant growth, OD615. growth inhibition, % at 10 µM (by protocol). actives 2.2% (n = 65,000). AID 573;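 active = growth inhibition at or above a cutoff equal to the mean over every tested compound plus 3 SD, cut at about 60% in these data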;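 also: growth measured after 20 h incubation at 37 °C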
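Assay system: tolC-deleted E. coli BW25113. Medium: kanamycin-containing LB broth (50 µg/mL). Dosing: 10 µM final, single dose. Timing: bacterial growth with compound for 20 h at 37 °C. Detection: A615 absorbance measurement. Read-out basis: growth inhibition in percent.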
Ecoli WT expand: growth inhibitors of E. coli BW25113 wild type. OD600 absorbance. growth inhibition, % at 100 µM. actives 0.15% (n = 98,000);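 active = growth inhibition above about 50% at one test dose, limit read from the data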;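 also: growth measured after 20 h incubation at 37 °C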
PostGolgi yeast: growth inhibition of a yeast mutant, post-Golgi transport screen; actives 0.9% (n = 98,000); inhibition, % at 10 µM; AID 739; post-Golgi transport phenotypic cell assay;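 also: yeast cells grown in 1536-well plates; yeast grown about 18 h at 30C before absorbance read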
Of the large screens only hits and unclear results are named; the others gave an inactive call. An excerpt weighted towards active compounds, which were near 6% of everything screened. Rule as the data show it, unless noted: active = inhibition above about 30%; inactive = the rest.

CCCCN1C(=O)NC2NC(=O)NC21 (centres undefined)	none (no result: PostGolgi ctrl, Ecoli tolC, Ecoli WT expand, PostGolgi yeast)
CCCC(=O)Nc1sc(C)c(-c2ccc(C(C)CC)cc2)c1C#N (centres undefined)	none (no result: Ecoli tolC)
CCC(CC)C(=O)NCCc1cc2c(C)ccc(C)c2[nH]c1=O	none (no result: PostGolgi ctrl, EphB4 ephrin blk, Ecoli WT expand, PostGolgi yeast)
c1ccc(Cn2nnnc2C(c2cccs2)N2CCc3ccccc3C2)cc1 (centres undefined)	none (no result: EphB4 ephrin blk)
O=C(Nc1cccc(S(=O)(=O)c2cccc(NC(=O)C3CC3)c2)c1)C1CC1	Ecoli tolC 94
Cc1ccc(C(c2nnnn2CCc2ccccc2)N2CCC(C)CC2)cc1 (centres undefined)	none (no result: PostGolgi ctrl, Ecoli tolC, Ecoli WT expand, PostGolgi yeast)
O=C(CN(Cc1ccccc1F)C(=O)Cn1nnc(-c2cccs2)n1)NC1CCCCC1	none (no result: Ecoli tolC)
CCOc1cc(NC(=S)Nc2ccccc2OC)c(OCC)cc1NC(=O)c1ccccc1C	none (no result: Ecoli tolC)
CCOC(=O)CN1N=C(/C=C/c2ccc(C)cc2)CCC1=O	none (no result: Ecoli tolC)
Cc1c(C(=O)N2CCN(c3ccccc3F)CC2)sc2nc(-c3ccccc3)cn12	PostGolgi ctrl 35
COc1ccc(C(=O)N2CCCc3ccccc32)cc1	none
COCCCNC(=O)C(=O)N/N=C/c1ccc(OCC(=O)Nc2cccc(Cl)c2C)c(OC)c1	none (no result: Ecoli tolC)
Clc1cccc(COn2c(-c3ccc(Cl)cc3Cl)nc3ncccc32)c1	PostGolgi ctrl 71 (no result: Ecoli tolC)
Cc1cc(C)c2c(-n3cccc3)c(C(=O)NNS(=O)(=O)c3ccc(Cl)cc3)sc2n1	none (no result: Ecoli tolC)
Oc1ccc(/C=N/Nc2cccc3cccnc23)c(O)c1	none (no result: Ecoli tolC)
Cc1cc(/C=N/n2cnnc2)c(C)n1-c1ccc(Cl)cc1Cl	PostGolgi ctrl 37
Cc1ccc(NC(=O)C2CCN(S(=O)(=O)c3cccc4cccnc34)CC2)nc1	PostGolgi ctrl 32
O=S(=O)(c1ccc2oc3ccc(S(=O)(=O)N4CCCCC4)cc3c2c1)N1CCCCC1	none (no result: Ecoli tolC)
O=C(O)c1cc(-c2ccc(/C=N/Nc3ccc(Cl)cc3)o2)ccc1Cl	PostGolgi yeast 63 (no result: Ecoli tolC)
CCOc1ccccc1C(=O)N1c2ccccc2Sc2ccccc21	PostGolgi ctrl 42 (no result: Ecoli tolC)
C=CCn1c(NC(C)c2cc(Cl)ccc2O)nc2ccccc21 (centres undefined)	PostGolgi ctrl 31.5, Ecoli tolC 100.0
COc1ccccc1OCCC(=O)OCC(=O)Nc1ncc(Cl)cc1Cl	none
Cc1ccc(C(=O)COC(=O)C2CC(=O)N(c3nc(-c4ccccc4)cs3)C2)cc1 (centres undefined)	none (no result: Ecoli tolC)
Fc1ccc(-c2cc(C(F)(F)F)nc(NCC3CCCO3)n2)cc1 (centres undefined)	Ecoli tolC 99.5 (no result: EphB4 ephrin blk)
Cn1c(=O)n(-c2cccc(Cl)c2)c(=O)c2c3c(sc21)COC(C)(C)C3	none (no result: Ecoli tolC)
CCOC(=O)Nc1sc2c(c1C(=O)OCC)CCC2	none
Cc1cccc(NC(=O)C2CC(=O)N(c3ccccc3)C2)c1C (centres undefined)	none (no result: Ecoli tolC)
N#CC1=C(N)OC(c2ccccc2)=C(C#N)C1c1ccc2c(c1)OCO2 (centres undefined)	PostGolgi ctrl 98, PostGolgi yeast 104
Cc1[nH]n(-c2ccccc2)c(=O)c1/C=N/Nc1nncc(-c2ccccc2)n1	Ecoli WT expand 93 (no result: Ecoli tolC)
c1ccc(-c2nc(NCCCn3ccnc3)c3oc4ccccc4c3n2)cc1	none (no result: Ecoli tolC)
O=C(CSc1nnc2c(n1)[nH]c1ccccc12)Nc1ccc2c(c1)OCO2	none (no result: Ecoli tolC)
CCOC(=O)c1nn(-c2ccccc2)c(=O)c(C#N)c1C	none
CCn1cc(C(=O)OCC(=O)Nc2c(C)n(C)n(-c3ccccc3)c2=O)c(=O)c2ccc(C)nc21	none
O=S(=O)(NCCSc1ccc(Cl)cc1)c1ccc2c(c1)OCCO2	PostGolgi ctrl 31, Ecoli tolC 100
CC(C)(C)NC(=O)C(c1ccccn1)N(C(=O)C1CSC(=O)C1)c1ccc(F)cc1 (centres undefined)	none (no result: Ecoli tolC)
Cc1ccc(C)c(C(=O)COC(=O)c2ccccc2N2C(=O)C3C4CCC(C4)C3C2=O)c1 (centres undefined)	none (no result: Ecoli tolC)
CS(=O)(=O)c1nc(-c2ccco2)cc(C(F)(F)F)n1	PostGolgi ctrl 48
Cc1ccc(NC(=O)C2CCN(S(=O)(=O)c3c(C)n[nH]c3C)CC2)nc1	PostGolgi ctrl 35
O=C(NCc1ccccc1)c1ccc(S(=O)(=O)C(F)F)cc1	none (no result: Ecoli tolC)
Cc1c(C(=O)Nc2ccc(Oc3ccccc3)cc2)sc2nc3n(c(=O)c12)CCC3	PostGolgi ctrl 31 (no result: Ecoli tolC)
COc1ccc(NS(=O)(=O)c2ccc(SC)cc2)cc1	PostGolgi ctrl 50.2
COc1ccc(-c2n[nH]c(C)c2-c2ccc(Cl)cc2)c(O)c1	PostGolgi ctrl 76.8 (no result: Ecoli tolC)
CCOc1ccc(NC(=O)c2cccc(OC(=S)N3CCC(C)CC3)c2)cc1	none (no result: Ecoli tolC)
CCn1c(SCC(=O)OC(C)C)nnc1-c1cccc(Cl)c1	none (no result: EphB4 ephrin blk)
O=C(Nc1ccc(Cc2ccncc2)cc1)c1ccc(Cl)c([N+](=O)[O-])c1	PostGolgi ctrl 78.2, PostGolgi yeast 66.5 (no result: Ecoli tolC)
CCOc1cc(C)c(S(=O)(=O)Nc2ccc(Cl)cn2)cc1C	PostGolgi ctrl 58.0
CC(C)CCN=Cc1c(O)n(-c2ccccc2)c(=O)c2ccccc12	PostGolgi ctrl 39 (no result: Ecoli tolC)
CCOC(=O)C(NCc1ccc2c(c1)OCO2)(NC(=O)c1ccccc1)C(F)(F)F (centres undefined)	none (no result: Ecoli tolC)
COc1cc(OC)cc(C(=O)N2c3ccc(F)cc3CCC2C)c1 (centres undefined)	PostGolgi ctrl 31.5
N#C/C(=C\c1ccco1)Sc1nc2ccccc2s1	Ecoli tolC 96
CC(C)C1O/C(=N/C(=O)Nc2ccc(Cl)c(Cl)c2)NC1=O (centres undefined)	PostGolgi ctrl 92, Ecoli tolC 98, Ecoli WT expand 53, PostGolgi yeast 98
Cc1cccc(OCCCSc2nc3ccccc3[nH]2)c1	PostGolgi ctrl 34 (no result: Ecoli tolC)
C=CCc1ccc(OCCCCN2CC(C)OC(C)C2)c(OC)c1 (centres undefined)	PostGolgi ctrl 43, PostGolgi yeast 97 (no result: Ecoli tolC)
COc1ccc(N2CCN(Cc3nc(N)nc(Nc4ccc(C)c(Cl)c4)n3)CC2)cc1	none
O=C(NCc1cccnc1)c1cccn2c(=O)c3sccc3nc12	none (no result: Ecoli tolC)
Cc1ccccc1CN(c1ccc(C(=O)Nc2ccccc2C(=O)NCc2ccco2)cc1)S(C)(=O)=O	none (no result: Ecoli tolC)
COc1ccc(S(=O)(=O)NCc2ccccn2)cc1	none (no result: Ecoli tolC)
CCN(CC)c1ccc(/C=C(/C#N)c2nc3ccccc3[nH]2)c(OC(C)C)c1	none (no result: Ecoli tolC)
COc1ccc(-c2n[nH]c(C)c2-c2ccc(Cl)cc2)c(O)c1OC	PostGolgi ctrl 50.8
COc1ccc(OCC(O)CNc2ccc(Br)cc2)cc1 (centres undefined)	Ecoli tolC 73.2
O=C(Nc1nccs1)c1ccc(S(=O)(=O)NCC2CCCCC2)cc1	PostGolgi ctrl 40.6
CC1CCCC/C1=N/Nc1ccc([N+](=O)[O-])cc1[N+](=O)[O-] (centres undefined)	PostGolgi ctrl 36 (no result: Ecoli tolC)
COc1ccc(C(=O)Nc2ccc(Cl)c(Cl)c2)c(OC)n1	none
O=P(Cc1ccccn1)(c1ccccc1)c1ccccc1	none (no result: Ecoli tolC)
COc1ccc(CC(=O)Nc2cccc(C(=O)O)c2C)cc1	PostGolgi ctrl 34
COc1cc(C(=O)Sc2ccc(C)cc2)cc(OC)c1OC	PostGolgi ctrl 45.3 (no result: Ecoli tolC)
Cc1nc(NCCc2ccccc2)c2oc3ccccc3c2n1	PostGolgi ctrl 51.4 (no result: Ecoli tolC)
CCCN(CCC)CCNC(=O)C(NS(=O)(=O)c1ccc2c(c1)CCC(=O)N2)c1ccccc1 (centres undefined)	PostGolgi ctrl 31.3
O=C(CCl)N(c1ccccc1)c1c[nH]c2ccccc12	none (no result: Ecoli tolC)
OCCn1c(-c2ccc3c(c2)OCO3)csc1=Nc1ccccc1	Ecoli tolC 76

Assay outcomes as filed in PubChem.
